Active and inactive are the calls of the source. The calls are words filed in the database; no cut-off is given here.
Tests used:
IGROV-1 [1] = assay: Antiproliferative activity against human IGROV1 cells after 72 hrs by cell counter; assay type: functional, cell-based
In short: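 Log-phase cells seeded in duplicate; for the paclitaxel combination, cells got compound 2 h before the antimicrotubule agent. Final DMSO at most 0.5%. After treatment, adherent cells were trypsinized and counted with a cell counter. IC50 is the concentration giving 50% fewer cells than untreated control.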

IGROV-1 [2] = assay: Induction of apoptosis in human IGROV1 cells at 5 uM after 72 hrs by TUNEL assay; assay type: functional
In short: (§1)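 IGROV-1 cells were exposed for 72 h; in the combination they were pretreated 2 h with compound before paclitaxel. Cells were fixed in 4% paraformaldehyde for 60 min at room temperature and washed. TUNEL labelling with fluorescein was read by flow cytometry as % TUNEL-positive cells, with at least three independent experiments.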

IGROV-1 [3] = assay: Induction of apoptosis in human IGROV1 cells at 0.12 uM after 72 hrs by TUNEL assay; assay type: functional; in short: as §1
U2OS = assay: Antitumor activity against human U2OS cells xenografted in athymic Swiss nude mouse at 24 mg/kg, iv administered every 4 days relative to paclitaxel; assay type: functional, organism-based; parameters: dose 24 mg/kg
In short: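 U2OS osteosarcoma tumors were grown sc in female athymic Swiss nude mice from 10^7 cells/mouse and kept by serial fragment passage. Dosing was iv every four days for 4 administrations, alone or combined with paclitaxel, starting at about 80 mm3. Controls received solvent. Tumor growth and complete regressions were followed.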

IGROV-1 [4] = assay: Reduction of paclitaxel-induced p21 expression in human IGROV1 cells at 0.12 uM after 24 hrs by Western blot analysis; assay type: functional, cell-based
In short: (§2)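 IGROV-1 cells were treated 24 h with paclitaxel 0.12 µM, compound, or both, then lysed. p53 and p21waf1 were detected by Western blot.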

IGROV-1 [5] = assay: Reduction of paclitaxel-induced p21 expression in human IGROV1 cells at 5 uM after 24 hrs by Western blot analysis; assay type: functional, cell-based; in short: as §2
IGROV-1 [6] = assay: Reduction of paclitaxel-induced p21 expression in human IGROV1 cells at 0.3 uM after 24 hrs by Western blot analysis; assay type: functional, cell-based; in short: as §2
IGROV-1 [7] = assay: Reduction of paclitaxel-induced p21 expression in human IGROV1 cells at 10 uM after 24 hrs by Western blot analysis; assay type: functional, cell-based; in short: as §2
IGROV-1 [8] = assay: Antitumor activity against human IGROV1 cells xenografted in athymic Swiss nude mouse assessed as tumor volume inhibition at 3 mg/kg, iv every 4 days for 4 administration; assay type: functional; parameters: scale not given: the % may be the effect or the level left
In short: (§3)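 Female athymic Swiss nude mice received IGROV-1 tumors sc in the right flank (10^7 cells/mouse), then maintained by serial sc passage of about 3x3x3 mm fragments. Dosing was iv, q4dx4, starting when tumors were about 80 mg. Read-out was % tumor volume inhibition, treated vs control, 4 mice per group, Student's t-test vs control.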

IGROV-1 [9] = assay: Antitumor activity against human IGROV1 cells xenografted in athymic Swiss nude mouse assessed as tumor volume inhibition at 9 mg/kg, iv every 4 days for 4 administration; assay type: functional; parameters: scale not given: the % may be the effect or the level left; in short: as §3
Mus musculus [10] = assay: Toxicity in athymic Swiss nude mouse assessed as body weight loss at 3 mg/kg, iv every 4 days for 4 administration; assay type: organism-based; parameters: dose 3 mg/kg, route intravenous; settings: in vivo, 96 h
In short: (§4)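 Female athymic Swiss nude mice with sc IGROV-1 xenografts were dosed iv every four days for 4 administrations (q4dx4), 4 mice per group. Toxicity was scored as % body weight loss from drug treatment, with lethal toxicity counted per group.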

Mus musculus [11] = assay: Toxicity in athymic Swiss nude mouse assessed as body weight loss at 9 mg/kg, iv every 4 days for 4 administration; assay type: organism-based; parameters: dose 9 mg/kg, route intravenous; settings: in vivo, 96 h; in short: as §4
Mus musculus [12] = assay: Toxicity in athymic Swiss nude mouse assessed as lethal toxicity at 3 mg/kg, iv every 4 days for 4 administration; assay type: organism-based; parameters: dose 3 mg/kg, route intravenous; settings: in vivo, 96 h
In short: (§5)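 Female athymic Swiss nude mice bearing sc IGROV-1 human ovarian carcinoma xenografts (10^7 exponentially growing cells/mouse into right flank; lines kept by serial sc fragment passage). Dosed iv every four days for 4 administrations (q4dx4), starting when tumors were measurable (around 80 mg). Lethal toxicity scored as animals dying per group (4 mice/group).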

Mus musculus [13] = assay: Toxicity in athymic Swiss nude mouse assessed as lethal toxicity at 9 mg/kg, iv every 4 days for 4 administration; assay type: organism-based; parameters: dose 9 mg/kg, route intravenous; settings: in vivo, 96 h; in short: as §5
IGROV-1 [14] = assay: Antitumor activity against human IGROV1 cells xenografted in athymic Swiss nude mouse assessed as tumor volume inhibition at 18 mg/kg, iv every 4 days for 4 administration; assay type: functional; parameters: scale not given: the % may be the effect or the level left; in short: as §3
Mus musculus [15] = assay: Toxicity in athymic Swiss nude mouse assessed as body weight loss at 18 mg/kg, iv every 4 days for 4 administration; assay type: organism-based; parameters: dose 18 mg/kg, route intravenous; settings: in vivo, 96 h; in short: as §4
Mus musculus [16] = assay: Toxicity in athymic Swiss nude mouse assessed as lethal toxicity at 18 mg/kg, iv every 4 days for 4 administration; assay type: organism-based; parameters: dose 18 mg/kg, route intravenous; settings: in vivo, 96 h; in short: as §5

For `COc1ccc(-c2ccc(-c3cn4c(n3)sc3ccccc34)cc2)cc1`, the IC50 (IGROV-1 [1]; Homo sapiens, IGROV-1, 72 h) was < 1 µM.

In the case of `Brc1ccc(-c2cn3c(n2)sc2ccccc23)cc1`, the IC50 (IGROV-1 [1]; Homo sapiens, IGROV-1, 72 h) is reported as 0.3 µM.

With `Cc1ccc(-c2cn3c4c(sc3n2)CCCC4)cc1` the IC50 (IGROV-1 [1]; Homo sapiens, IGROV-1, 72 h) was 23 µM.

`Nc1ccc(-c2cn3c4c(sc3n2)CCCC4)cc1` [listing 1 of 3 here] showed an IC50 (IGROV-1 [1]; igrov-1) of 4 µM and an Activity (IGROV-1 [2]) of 4%.

In the case of `CC(=O)O[C@H]1C(=O)[C@@]2(C)[C@H]([C@H](OC(=O)c3ccccc3)[C@]3(O)C[C@H](OC(=O)[C@H](O)[C@@H](NC(=O)c4ccccc4)c4ccccc4)C(C)=C1C3(C)C)[C@]1(OC(C)=O)CO[C@@H]1C[C@@H]2O` [PACLITAXEL], the Activity (IGROV-1 [3]) is reported as 13% and the Activity (U2OS) is reported as “inactive”.

For `O=[N+]([O-])c1ccc(-c2cn3c(n2)sc2ccccc23)cc1`, the IC50 (IGROV-1 [1]; Homo sapiens, IGROV-1, 72 h) was 2 µM.

In the case of `Nc1ccc(-c2cn3c4c(sc3n2)CCCC4)cc1` [listing 2 of 3 here], the IC50 (IGROV-1 [1]; igrov-1) is reported as 19 µM.

`NCc1ccc(-c2cn3c(n2)sc2ccccc23)cc1` [listing 1 of 2 here] was tested, and the Activity (IGROV-1 [4]) was “Active”, the Activity (IGROV-1 [5]) was “Active” and the Activity (IGROV-1 [6]) was “Active”. The Activity (IGROV-1 [7]) was “Active”.

`CCn1c2ccccc2n2cc(-c3ccc(C#N)cc3)nc12` showed an IC50 (IGROV-1 [1]; Homo sapiens, IGROV-1, 72 h) of 4.5 µM.

`OCc1ccc(-c2cn3c(n2)sc2ccccc23)cc1` gave an IC50 (IGROV-1 [1]; Homo sapiens, IGROV-1, 72 h) of 7 µM.

For `Cc1ccc(-c2cn3c(n2)sc2ccccc23)cc1`, the IC50 (IGROV-1 [1]; Homo sapiens, IGROV-1, 72 h) was 0.3 µM.

In the case of `NCCC(=O)NCc1ccc(-c2cn3c(n2)sc2ccccc23)cc1`, the IC50 (IGROV-1 [1]; Homo sapiens, IGROV-1, 72 h) is reported as 3 µM.

With `NCc1ccc(-c2cn3c(n2)sc2ccccc23)cc1` [listing 2 of 2 here] the IC50 (IGROV-1 [1]; igrov-1) was 0.03 µM.

In the case of `NCc1ccc(-c2cn3c4c(sc3n2)CCCC4)cc1` [listing 1 of 2 here], the Activity (IGROV-1 [4]) is reported as “Active”, the Activity (IGROV-1 [5]) is reported as “Active” and the Activity (IGROV-1 [6]) is reported as “Active”. For the same molecule, the Activity (IGROV-1 [7]) was “Active”.

Work on `Cn1c2ccccc2n2cc(-c3ccc(C#N)cc3)nc12` yielded an IC50 (IGROV-1 [1]; Homo sapiens, IGROV-1, 72 h) of 7 µM.

`O=Cc1ccc(-c2cn3c(n2)sc2ccccc23)cc1` gave an IC50 (IGROV-1 [1]; Homo sapiens, IGROV-1, 72 h) of 6 µM.

`NCc1ccc(-c2cn3c4c(sc3n2)CCCC4)cc1` [listing 2 of 2 here] was tested, and the IC50 (IGROV-1 [1]; igrov-1) was 12 µM.

In the case of `Nc1ccc(-c2cn3c(n2)sc2ccccc23)cc1` [listing 1 of 3 here], the IC50 (IGROV-1 [1]; igrov-1) is reported as 1 µM.

In the case of `CC(=O)NCc1ccc(-c2cn3c(n2)sc2ccccc23)cc1`, the IC50 (IGROV-1 [1]; Homo sapiens, IGROV-1, 72 h) is reported as 12 µM.

For `Cl.NCc1ccc(-c2cn3c(n2)sc2ccccc23)cc1`, the IC50 (IGROV-1 [1]; igrov-1) was 0.3 µM, the Activity (IGROV-1 [8]) was 15% and the Activity (IGROV-1 [9]) was 46%. For the same molecule, the Activity (Mus musculus [10]) was 3%, the Activity (Mus musculus [11]) was 5% and the Activity (Mus musculus [12]) was “Non-toxic”. For the same molecule, the Activity (Mus musculus [13]) was “Non-toxic”.

Work on `Cl.NCc1ccc(-c2cn3c4c(sc3n2)CCCC4)cc1` yielded an IC50 (IGROV-1 [1]; igrov-1) of 31 µM, an Activity (IGROV-1 [9]) of 21% and an Activity (IGROV-1 [14]) of 27%. For the same molecule, the Activity (Mus musculus [11]) was 6%, the Activity (Mus musculus [15]) was 4% and the Activity (Mus musculus [13]) was “Non-toxic”. For the same molecule, the Activity (Mus musculus [16]) was “Non-toxic”.

In the case of `Nc1ccc(-c2cn3c4c(sc3n2)CCCC4)cc1` [listing 3 of 3 here], the Activity (IGROV-1 [4]) is reported as “Active”, the Activity (IGROV-1 [5]) is reported as “Active” and the Activity (IGROV-1 [6]) is reported as “Active”. The Activity (IGROV-1 [7]) was “Active”.

For `CC(C)NC(=O)CCNCc1ccc(-c2cn3c(n2)sc2ccccc23)cc1`, the IC50 (IGROV-1 [1]; Homo sapiens, IGROV-1, 72 h) was 5 µM.

In the case of `N#Cc1ccc(-c2cn3c4c(sc3n2)CCCC4)cc1`, the IC50 (IGROV-1 [1]; Homo sapiens, IGROV-1, 72 h) is reported as 8 µM.

`N#Cc1ccc(-c2cn3c(n2)sc2ccccc23)cc1` showed an IC50 (IGROV-1 [1]; Homo sapiens, IGROV-1, 72 h) of 0.03 µM.

With `Nc1ccc(-c2cn3c(n2)sc2ccccc23)cc1` [listing 2 of 3 here] the Activity (IGROV-1 [4]) was “Active”, the Activity (IGROV-1 [5]) was “Active” and the Activity (IGROV-1 [6]) was “Active”. The Activity (IGROV-1 [7]) was “Active”.

Work on `Nc1ccc(-c2cn3c(n2)sc2ccccc23)cc1` [listing 3 of 3 here] yielded an IC50 (IGROV-1 [1]; igrov-1) of 5 µM.

`CC(=O)NCc1ccc(-c2cn3c4c(sc3n2)CCCC4)cc1` was tested, and the IC50 (IGROV-1 [1]; Homo sapiens, IGROV-1, 72 h) was 28 µM.
